≈ marks a conversion by molar mass, not a printed value.
Key:
[1] = system: Bacteroides fragilis; test: compound was tested for antibacterial activity Bacteroides fragilis NCTC 10581.; format: functional
[2] = system: Enterobacter cloacae; test: compound was tested for antibacterial activity against Ent. cloacae N1.; format: functional
[3] = system: Escherichia coli; test: compound was tested for antibacterial activity against Escherichia coli DC0.; format: functional
[4] = system: Escherichia coli; test: compound was tested for antibacterial activity against Escherichia coli DC2.; format: functional
In short: (§1)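 Broth microdilution in Mueller–Hinton broth; overnight broth cultures added to final 5 × 10^5 cfu/mL; incubated 37 °C, 18 h. MIC (µg/mL) taken as lowest concentration inhibiting growth.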

[5] = system: Enterococcus faecalis; test: compound was tested for antibacterial activity against Ent. faecalis I; format: functional; in short: as §1
[6] = system: Haemophilus influenzae; test: compound was tested for antibacterial activity against Haemophilus influenzae Q1.; format: functional
In short: (§2)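 Broth microdilution in Mueller–Hinton broth supplemented (final) with 5% heat-inactivated horse serum, 0.02 mg/mL hematin and 0.08 mg/mL NAD; inoculum 5 × 10^5 cfu/mL from overnight broth cultures; 37 °C for 18 h; MIC (µg/mL) read as lowest concentration inhibiting growth.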

[7] = biological target: T1, Isoleucine--tRNA ligase (Staphylococcus aureus, UniProt P41972); test: Inhibitory activity against isoleucyl-tRNA synthetase (IRS) of Staphylococcus aureus; format: functional
T1 sequence (P41972 whole entry): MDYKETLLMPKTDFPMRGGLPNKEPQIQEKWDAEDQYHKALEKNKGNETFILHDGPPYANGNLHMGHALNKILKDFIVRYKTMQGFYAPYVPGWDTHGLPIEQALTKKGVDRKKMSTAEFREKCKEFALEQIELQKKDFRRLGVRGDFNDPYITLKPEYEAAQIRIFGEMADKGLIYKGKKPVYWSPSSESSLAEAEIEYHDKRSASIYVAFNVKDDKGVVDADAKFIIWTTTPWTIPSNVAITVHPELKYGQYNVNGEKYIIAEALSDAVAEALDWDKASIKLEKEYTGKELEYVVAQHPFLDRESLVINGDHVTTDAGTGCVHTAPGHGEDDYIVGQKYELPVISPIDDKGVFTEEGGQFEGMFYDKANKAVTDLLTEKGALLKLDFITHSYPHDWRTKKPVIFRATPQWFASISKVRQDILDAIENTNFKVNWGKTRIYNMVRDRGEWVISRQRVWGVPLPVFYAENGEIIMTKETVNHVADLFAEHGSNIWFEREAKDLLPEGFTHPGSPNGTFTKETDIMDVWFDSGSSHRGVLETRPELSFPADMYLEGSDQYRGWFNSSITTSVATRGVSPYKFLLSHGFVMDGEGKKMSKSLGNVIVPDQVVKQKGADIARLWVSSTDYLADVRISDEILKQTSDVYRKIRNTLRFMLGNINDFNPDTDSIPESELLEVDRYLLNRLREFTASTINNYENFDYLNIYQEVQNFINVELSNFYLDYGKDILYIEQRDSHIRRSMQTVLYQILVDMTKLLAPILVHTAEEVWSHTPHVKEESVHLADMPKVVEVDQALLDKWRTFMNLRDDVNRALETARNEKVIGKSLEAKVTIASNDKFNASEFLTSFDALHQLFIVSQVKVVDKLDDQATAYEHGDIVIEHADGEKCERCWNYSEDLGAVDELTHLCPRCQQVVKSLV

[8] = system: Klebsiella pneumoniae; test: compound was tested for antibacterial activity against Klebsiella pneumoniae E70.; format: functional; in short: as §1
[9] = system: Moraxella catarrhalis; test: compound was tested for antibacterial activity against Moraxella catarrhalis 1502.; format: functional; in short: as §2
[10] = system: Proteus mirabilis; test: compound was tested for antibacterial activity against Pr. mirabilis C889.; format: functional; in short: as §1
[11] = system: Pseudomonas aeruginosa; test: compound was tested for antibacterial activity against Pseudomonas aeruginosa K799 wt.; format: functional; in short: as §1
[12] = system: Staphylococcus epidermidis; test: compound was tested for antibacterial activity aagainst Staphylococcus epidermidis PHLN 20.; format: functional; in short: as §1
[13] = system: Streptococcus pneumoniae; test: compound was tested for antibacterial activity against Strep. pneumoniae 1761.; format: functional; in short: as §2
[14] = system: Staphylococcus aureus; test: compound was tested for antibacterial activity against Staphylococcus aureus F 89.; format: functional; in short: as §1
[15] = system: Staphylococcus aureus; test: compound was tested for antibacterial activity against Staphylococcus aureus NCTC 6571.; format: functional; in short: as §1
[16] = system: Streptococcus pyogenes; test: compound was tested for antibacterial activity against Streptococcus pyogenes CN10.; format: functional; in short: as §2
[17] = system: Staphylococcus aureus; test: compound was tested for antibacterial activity against Staphylococcus aureus C 37.; format: functional
[18] = biological target: T1, Isoleucine--tRNA ligase; test: compound was tested for inhibitory activity of isoleucyl-tRNA synthetase (IRS).; format: functional
[19] = Pharmacokinetic parameter Cmax was determined in blood level in mouse after oral administration.; format: ADME, organism-based; design: route oral
In short: (§3)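 CD1 male mice (18–22 g), nonfasted, groups of five; 50 mg/kg in 0.2 mL, dissolved in 10% ethanol then diluted 1:9 with 1% HPMC in water (po) or PBS pH 7.3 (sc). Blood sampled 5–240 min; levels by Bacillus subtilis agar bioassay (pH 7.0, 30 °C overnight) against standards in heparinized mouse blood.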

[20] = system: Mus musculus; test: Pharmacokinetic parameter Cmax was determined in blood level in mouse after subcutaneous administration.; format: ADME, organism-based; design: route subcutaneous; conditions: in vivo, sc; in short: as §3
[21] = system: Mus musculus; test: Pharmacokinetic parameter AUC was determined in blood level in mouse after oral administration.; format: ADME, organism-based; conditions: in vivo; in short: as §3
[22] = system: Mus musculus; test: Pharmacokinetic parameter AUC was determined in blood level in mouse after subcutaneous administration.; format: ADME, organism-based; conditions: in vivo, sc; in short: as §3
[23] = system: Mus musculus; test: Total […] dose against Staphylococcus aureus after […] administration (1+5 hr post infection) to mouse; format: organism-based; conditions: in vivo, po
In short: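 CD1 male mice, groups of five, infected ip with S. aureus Smith, 1.3 × 10^10 cfu (po groups) or 5 × 10^9 cfu (sc groups); dosed po or sc at 1 + 5 h postinfection, 0.2 mL/mouse. CD50 = total dose protecting 50% of mice from death, scored day 2 postinfection.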

[24] = Pharmacokinetic parameter Tmax was determined in blood level in mouse after oral administration.; format: ADME, organism-based; in short: as §3
[25] = Pharmacokinetic parameter Tmax was determined in blood level in mouse after subcutaneous administration.; format: ADME, organism-based; conditions: sc; in short: as §3
[26] = system: Mus musculus; test: Total […] dose against Staphylococcus aureus after sc administration (1+5 hr post infection) to mouse; conditions: in vivo
[27] = biological target: Isoleucine--tRNA ligase, Staphylococcus aureus (UniProt P41972); test: compound was tested for inhibitory activity of isoleucyl-tRNA synthetase (IRS).

SMILES	MIC [1]	MIC [2]	MIC [3]	MIC [4]	MIC [5]	MIC [6]	IC50 [7]	MIC [8]	MIC [9]	MIC [10]	MIC [11]	MIC [12]	MIC [13]	MIC [14]	MIC [15]	MIC [16]	MIC [17]	CD50 [26]	further results
C/C(=C\c1ncc(-c2cc([N+](=O)[O-])cs2)o1)C[C@@H]1OC[C@H](C[C@@H]2O[C@H]2[C@@H](C)[C@H](C)O)[C@@H](O)[C@H]1O	> 64 µg/mL	16 µg/mL (≈ 32.4 µM)	32 µg/mL (≈ 64.7 µM)	< 0.06 µg/mL	32 µg/mL (≈ 64.7 µM)	< 0.06 µg/mL	6.87 nM	32 µg/mL (≈ 64.7 µM)	< 0.06 µg/mL	64 µg/mL (≈ 129 µM)	> 64 µg/mL	< 0.06 µg/mL	< 0.06 µg/mL	> 64 µg/mL	< 0.06 µg/mL	< 0.06 µg/mL	32 µg/mL (≈ 64.7 µM)	–	–
C/C(=C\c1ncc(-c2ccc([N+](=O)[O-])o2)o1)C[C@@H]1OC[C@H](C[C@@H]2O[C@H]2[C@@H](C)[C@H](C)O)[C@@H](O)[C@H]1O	2 µg/mL (≈ 4.18 µM)	4 µg/mL (≈ 8.36 µM)	16 µg/mL (≈ 33.4 µM)	< 0.06 µg/mL	16 µg/mL (≈ 33.4 µM)	< 0.06 µg/mL	–	> 64 µg/mL	< 0.06 µg/mL	> 64 µg/mL	> 64 µg/mL	< 0.06 µg/mL	< 0.06 µg/mL	4 µg/mL (≈ 8.36 µM)	< 0.06 µg/mL	< 0.06 µg/mL	4 µg/mL (≈ 8.36 µM)	1.2 mg/kg	IC50 [18]: 400 µg/mL (≈ 836 µM); Cmax [19]: 28700 ng/mL; Cmax [20]: 30500 ng/mL; AUC [21]: 1734 ug m-1 min-1; AUC [22]: 2407 ug m-1 min-1; CD50 [23]: 3.2 mg/kg; Tmax [24]: 15 min; Tmax [25]: 5 min
C/C(=C\c1ncc(-c2csc([N+](=O)[O-])c2)o1)C[C@@H]1OC[C@H](C[C@@H]2O[C@H]2[C@@H](C)[C@H](C)O)[C@@H](O)[C@H]1O	16 µg/mL (≈ 32.4 µM)	16 µg/mL (≈ 32.4 µM)	32 µg/mL (≈ 64.7 µM)	< 0.06 µg/mL	32 µg/mL (≈ 64.7 µM)	< 0.06 µg/mL	4.45 nM	64 µg/mL (≈ 129 µM)	0.125 µg/mL (≈ 0.253 µM)	64 µg/mL (≈ 129 µM)	> 64 µg/mL	0.125 µg/mL (≈ 0.253 µM)	< 0.06 µg/mL	64 µg/mL (≈ 129 µM)	0.125 µg/mL (≈ 0.253 µM)	< 0.06 µg/mL	32 µg/mL (≈ 64.7 µM)	–	–
CN[C@H](CC(C)C)C(=O)N[C@H]1C(=O)N[C@@H](CC(N)=O)C(=O)N[C@H]2C(=O)N[C@H]3C(=O)N[C@H](C(=O)N[C@H](C(=O)O)c4cc(O)cc(O)c4-c4cc3ccc4O)[C@H](O)c3ccc(c(Cl)c3)Oc3cc2cc(c3O[C@@H]2O[C@H](CO)[C@@H](O)[C@H](O)[C@H]2O[C@H]2C[C@](C)(N)[C@H](O)[C@H](C)O2)Oc2ccc(cc2Cl)[C@H]1O [VANCOMYCIN]	–	–	–	–	–	–	–	–	–	–	–	–	–	–	–	–	–	3.8 mg/kg	–
C/C(=C\c1ncc(-c2ncc([N+](=O)[O-])n2C)o1)C[C@@H]1OC[C@H](C[C@@H]2O[C@H]2[C@@H](C)[C@H](C)O)[C@@H](O)[C@H]1O	0.5 µg/mL (≈ 1.02 µM)	> 64 µg/mL	> 64 µg/mL	1 µg/mL (≈ 2.03 µM)	64 µg/mL (≈ 130 µM)	< 0.06 µg/mL	–	> 64 µg/mL	0.25 µg/mL (≈ 0.508 µM)	> 64 µg/mL	> 64 µg/mL	< 0.06 µg/mL	0.5 µg/mL (≈ 1.02 µM)	> 64 µg/mL	2 µg/mL (≈ 4.06 µM)	0.25 µg/mL (≈ 0.508 µM)	> 64 µg/mL	–	IC50 [27]: 0.0007 µg/mL (≈ 0.00142 µM)
